Test results taken from ChEMBL document CHEMBL1129963, “Sulfonimidamide analogs of oncolytic sulfonylureas” (J Med Chem, 1997).
In brackets after ≈: the same amount, converted by molar mass. Each block holds one molecule with its values, some of them ahead of it.

Assays:
Mus musculus [1] = experiment: In vivo antitumor activity against subaxillary implanted 6C3HED lymphosarcoma implanted in C3H mice at a dose of 150 mg/kg administered perorally twice daily for a period of 8 days.; assay type: functional; conditions: for inhibition in vivo at 150 mg/kg: Mus musculus, 6C3HED, po, 192 h; for Inhibition: route oral, 150 mg/kg
How it was run: (§1)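 6C3HED lymphosarcoma was carried in C3H mice. Compound was dosed at the stated route and schedule for 8 days (daily, twice daily, or days 1, 3, 5, 7) and tumor growth inhibition was scored against controls. The table value is the lowest dose giving >80% inhibition, or the highest dose tested. Deaths per group were recorded.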

CCRF-CEM = experiment: In vitro cytotoxicity against CCRF-CEM cells; assay type: functional, cell-based; conditions: Homo sapiens
How it was run: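 CCRF-CEM cells were grown in culture for 72 h with compound. The value is the concentration that inhibited growth to 50% of control growth.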

Mus musculus [2] = experiment: In vivo antitumor activity against subaxillary implanted 6C3HED lymphosarcoma implanted in C3H mice at a dose of 300 mg/kg administered perorally twice daily for a period of 8 days.; assay type: functional; conditions: 192 h, route oral; how it was run: as §1
Mus musculus [3] = experiment: In vivo antitumor activity of compound against subaxillary implanted 6C3HED lymphosarcoma implanted in C3H mice at a dose of 243 mg/kg administered intraperitoneally daily for a period of 8 days.; assay type: functional; conditions: ip, 192 h, route intraperitoneal; how it was run: as §1
Mus musculus [4] = experiment: In vivo antitumor activity of compound against subaxillary implanted 6C3HED lymphosarcoma implanted in C3H mice at a dose of 150 mg/kg administered intraperitoneally daily for a period of 8 days.; assay type: functional; conditions: ip, 192 h, route intraperitoneal; how it was run: as §1
Mus musculus [5] = experiment: In vivo antitumor activity of compound against subaxillary implanted 6C3HED lymphosarcoma implanted in C3H mice at a dose of 300 mg/kg administered intraperitoneally daily for a period of 8 days.; assay type: functional; conditions: ip, 192 h, route intraperitoneal; how it was run: as §1
Mus musculus [6] = experiment: In vivo antitumor activity of compound against subaxillary implanted 6C3HED lymphosarcoma implanted in C3H mice at a dose of 50 mg/kg administered perorally twice daily for a period of 8 days.; assay type: functional; conditions: 192 h, route oral; how it was run: as §1
Mus musculus [7] = experiment: In vivo antitumor activity against subaxillary implanted 6C3HED lymphosarcoma implanted in C3H mice at a dose of 300 mg/kg administered perorally daily for a period of 8 days.; assay type: functional; conditions: 192 h, route oral; how it was run: as §1
[8] = Metabolic breakdown to the o-sulfate of p-chloroaniline (2-amino-5-chlorophenyl sulfate) by giving 100 mg/kg oral doses of the compound; assay type: ADME, organism-based; set-up: dose 100 mg/kg, route oral; conditions: in vivo
How it was run: (§2)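 Groups of two to four mice received single 100 mg/kg oral doses of each compound. Urine was pooled over 0-24 h, and the 2-amino-5-chlorophenyl sulfate excreted in 24 h per mouse was quantified as the marker of p-chloroaniline release.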

Mus musculus [9] = experiment: In vivo antitumor activity of compound against subaxillary implanted 6C3HED lymphosarcoma implanted in C3H mice at a dose of 150 mg/kg administered perorally twice daily for a period of 8 days; Toxic; assay type: functional, organism-based; set-up: dose 150 mg/kg; how it was run: as §1
Mus musculus [10] = experiment: (§3) In vivo antitumor activity of compound against subaxillary implanted 6C3HED lymphosarcoma implanted in C3H mice at a dose of 25 mg/kg administered perorally twice daily for a period of 8 days.; assay type: functional; conditions: route oral
How it was run: (§4)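 Oral dosing twice daily for 8 days in C3H mice bearing 6C3HED lymphosarcoma. Read-out is percent tumor growth inhibition relative to controls, with deaths per group also recorded. The full in vivo protocol is given in an earlier report.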

Mus musculus [11] = experiment: In vivo antitumor activity of compound against subaxillary implanted 6C3HED lymphosarcoma implanted in C3H mice at a dose of 150 mg/kg administered perorally daily for a period of 8 days.; assay type: functional; conditions: 192 h, route oral; how it was run: as §1
Mus musculus [12] = experiment: (§5) In vivo antitumor activity of compound against subaxillary implanted 6C3HED lymphosarcoma implanted in C3H mice at a dose of 75 mg/kg administered perorally twice daily for a period of 8 days.; assay type: functional; conditions: 192 h, route oral; how it was run: as §1
[13] = % dose converted to 2-amino-5-chlorophenyl sulfate; assay type: ADME; how it was run: as §2
[14] = % dose converted to 4-(S-amino-N-{[(4-chlorophenyl)amino]carbonyl}sulfonimidoyl)benzoic acid (compound 41); assay type: ADME
Mus musculus [15] = experiment: as §5; assay type: functional; conditions: route oral; how it was run: as §4
Mus musculus [16] = experiment: In vivo antitumor activity of compound against subaxillary implanted 6C3HED lymphosarcoma implanted in C3H mice at a dose of 25 mg/kg administered perorally daily for a period of 8 days.; assay type: functional; conditions: 192 h, route oral; how it was run: as §1
Mus musculus [17] = experiment: In vivo antitumor activity of compound against subaxillary implanted 6C3HED lymphosarcoma implanted in C3H mice at a dose of 4.0 mg/kg administered intraperitoneally twice daily for a period of 8 days.; assay type: functional; conditions: ip, 192 h, route intraperitoneal; how it was run: as §1
Mus musculus [18] = experiment: as §3; assay type: functional; conditions: 192 h, route oral; how it was run: as §1

Structure (SMILES): Cc1ccc([S+](N)([O-])=NC(=O)Nc2ccccc2)cc1 (centres undefined)
inhibition in vivo at 150 mg/kg (Mus musculus [1]): 0% | IC50 (CCRF-CEM): > 20 µg/mL

Structure (SMILES): Cc1ccc([S+](N)([O-])=NC(=O)Nc2ccc(Br)cc2)cc1 (centres undefined)
inhibition in vivo at 150 mg/kg (Mus musculus [1]): 100% | IC50 (CCRF-CEM): > 20 µg/mL

Structure (SMILES): Cc1ccc([S+]([O-])(=NC(=O)Nc2ccc(Cl)cc2)NCCc2ccccc2)cc1 (centres undefined)
inhibition in vivo at 300 mg/kg (Mus musculus [2]): 48% | IC50 (CCRF-CEM): 5.3 µg/mL (≈ 12.4 µM)

Structure (SMILES): N[S+]([O-])(=NC(=O)Nc1ccc(Cl)cc1)c1ccc(C(=O)O)cc1 (centres undefined)
inhibition in vivo at 243 mg/kg (Mus musculus [3]): 0%

Structure (SMILES): N[S+]([O-])(=NC(=O)Nc1ccc(Cl)cc1)c1ccc(C=O)cc1 (centres undefined)
inhibition in vivo at 150 mg/kg (Mus musculus [4]): 80% | IC50 (CCRF-CEM): 5.6 µg/mL (≈ 16.6 µM)

Structure (SMILES): Cc1cc([S+](N)([O-])=NC(=O)Nc2ccc(Cl)cc2)cc(C)c1Cl (centres undefined)
inhibition in vivo at 300 mg/kg (Mus musculus [2]): 0% | IC50 (CCRF-CEM): 6.2 µg/mL (≈ 16.7 µM)

Structure (SMILES): Cc1ccc([S+](N)([O-])=NC(=O)Nc2ccc(O)cc2)cc1 (centres undefined)
inhibition in vivo at 300 mg/kg (Mus musculus [5]): 11% | IC50 (CCRF-CEM): > 20 µg/mL

Structure (SMILES): CCCCN(C(C)=O)[S+]([O-])(=NC(=O)N(C(C)=O)c1ccc(Cl)cc1)c1ccc(C)cc1 (centres undefined)
inhibition in vivo at 300 mg/kg (Mus musculus [2]): 10% | IC50 (CCRF-CEM): 2.9 µg/mL (≈ 6.25 µM)

Structure (SMILES): Cc1ccc([S+](N)([O-])=NC(=O)Nc2ccc(Cl)cc2)cc1 (stereo in doubt; 14)
inhibition in vivo at 50 mg/kg (Mus musculus [6]): 95% | inhibition in vivo at 300 mg/kg (Mus musculus [5]): 98% | inhibition in vivo at 300 mg/kg (Mus musculus [7]): 89% | Activity [8]: < 0.2 µM | inhibition in vivo at 150 mg/kg (Mus musculus [4]): 92% | IC50 (CCRF-CEM): > 20 µg/mL

Structure (SMILES): COC(=O)c1ccc([S+](N)([O-])=NC(=O)Nc2ccc(Cl)cc2)cc1 (centres undefined)
inhibition in vivo at 300 mg/kg (Mus musculus [2]): 0% | IC50 (CCRF-CEM): > 20 µg/mL

Structure (SMILES): Cc1ccc([S+](N)([O-])=NC(=O)Nc2ccc(C(F)(F)F)cc2)cc1 (centres undefined)
IC50 (CCRF-CEM): > 20 µg/mL

Structure (SMILES): CCCCN[S+]([O-])(=NC(=O)Nc1ccc(Cl)cc1)c1ccc(C)cc1 (centres undefined)
inhibition in vivo at 150 mg/kg (Mus musculus [1]): 88% | IC50 (CCRF-CEM): 0.4 µg/mL (≈ 1.05 µM)

Structure (SMILES): N[S+]([O-])(=NC(=O)Nc1ccc(Cl)cc1)c1ccc(C(F)(F)F)cc1 (centres undefined)
inhibition (Mus musculus [9]): Toxic | IC50 (CCRF-CEM): 15.2 µg/mL (≈ 40.2 µM) | Lethality (Mus musculus [10]): 100%

Activity [8]: 1.2 µM
Structure (SMILES): CN[S+]([O-])(=NC(=O)Nc1ccc(Cl)cc1)c1ccc(C)cc1 (centres undefined)
inhibition in vivo at 150 mg/kg (Mus musculus [11]): 93% | IC50 (CCRF-CEM): > 20 µg/mL

Structure (SMILES): CCCCNC(=O)N=[S+](N)([O-])c1ccc(C)cc1 (centres undefined)
inhibition in vivo at 300 mg/kg (Mus musculus [5]): 12% | IC50 (CCRF-CEM): > 20 µg/mL

Activity [8]: < 0.15 µM
Structure (SMILES): N[S+]([O-])(=NC(=O)Nc1ccc(Cl)cc1)c1ccc2c(c1)CCC2 (centres undefined)
inhibition in vivo at 150 mg/kg (Mus musculus [4]): 86% | IC50 (CCRF-CEM): > 20 µg/mL

Structure (SMILES): Cc1ccc([S+](N)([O-])=NC(=O)Nc2ccc(Cl)cc2)cc1 (single isomer, unassigned; (-))
inhibition in vivo at 75 mg/kg (Mus musculus [12]): 100% | Dose converted [13]: 4.7% | Activity [8]: 0.58 µM | Inhibition (Mus musculus [1]): 100% | Dose converted [14]: 18% | Lethality (Mus musculus [15]): 60%

Structure (SMILES): CCCN[S+]([O-])(=NC(=O)Nc1ccc(Cl)cc1)c1ccc(C)cc1 (centres undefined)
inhibition in vivo at 300 mg/kg (Mus musculus [7]): 69% | IC50 (CCRF-CEM): 10.9 µg/mL (≈ 29.8 µM)

Structure (SMILES): Cc1ccc([S+]([O-])(=NC(=O)Nc2ccc(Cl)cc2)N(C)C)cc1 (centres undefined)
inhibition in vivo at 300 mg/kg (Mus musculus [2]): 63% | IC50 (CCRF-CEM): > 20 µg/mL

Structure (SMILES): Cc1ccc([S+](N)([O-])=NC(=O)N(C)c2ccc(Cl)cc2)cc1 (centres undefined)
inhibition in vivo at 150 mg/kg (Mus musculus [1]): 83% | IC50 (CCRF-CEM): > 20 µg/mL

Structure (SMILES): N[S+]([O-])(=NC(=O)Nc1ccc(Cl)cc1)c1ccc(CO)cc1 (centres undefined)
inhibition in vivo at 75 mg/kg (Mus musculus [12]): 99% | IC50 (CCRF-CEM): > 20 µg/mL

Structure (SMILES): CN[S+]([O-])(=NC(=O)Nc1ccc(Cl)cc1)c1ccc(C)c(C)c1 (centres undefined)
IC50 (CCRF-CEM): 16.2 µg/mL (≈ 46 µM) | inhibition in vivo at 25 mg/kg (Mus musculus [16]): 98%

Structure (SMILES): Cc1ccc([S+]([O-])(=NC(=O)Nc2ccc(Cl)cc2)Nc2ccccc2)cc1 (centres undefined)
inhibition in vivo at 300 mg/kg (Mus musculus [7]): 5% | IC50 (CCRF-CEM): 7 µg/mL (≈ 17.5 µM)

Structure (SMILES): Cc1ccc([S+](N)([O-])=NC(=O)Nc2ccc(Cl)cc2)cc1 (stereo in doubt; 16(+))
Dose converted [13]: < 0.3% | Inhibition (Mus musculus [1]): 5% | Dose converted [14]: 17%

Structure (SMILES): Cc1ccc([S+](N)([O-])=NC(=O)Nc2ccc(Cl)cc2)cc1C (centres undefined)
inhibition in vivo at 4 mg/kg (Mus musculus [17]): 97% | IC50 (CCRF-CEM): > 20 µg/mL

Structure (SMILES): CCc1ccc([S+](N)([O-])=NC(=O)Nc2ccc(Cl)cc2)cc1 (centres undefined)
inhibition in vivo at 25 mg/kg (Mus musculus [18]): 91% | IC50 (CCRF-CEM): > 20 µg/mL

Structure (SMILES): Cc1ccc([S+](N)([O-])=NC(=O)Nc2ccc(OCc3ccccc3)cc2)cc1 (centres undefined)
inhibition in vivo at 300 mg/kg (Mus musculus [2]): 5% | IC50 (CCRF-CEM): > 20 µg/mL
